Experimental data: ChEMBL document CHEMBL1132156, “Synthesis and structure-activity relationships of potential anticancer agents: alkylcarbamates of 3-(9-acridinylamino)-5-hydroxymethylaniline” (J Med Chem, 1999)

Key:
[1] = system: HL-60; assay: In vitro inhibition of human leukemic HL-60 cell growth in culture; type: functional, cell-based
How it was run: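 HL-60 cells were seeded at 5×10^4 cells/mL in RPMI 1640 with 10% heat-inactivated FBS, penicillin and streptomycin, at 37 °C in 5% CO2. Cells were exposed for 72 h to six or seven drug concentrations, run in duplicate. Viability was read by XTT-tetrazolium microculture absorbance, and IC50 was derived from median-effect plot analysis.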

[2] = system: Mus musculus; assay: […] anticancer activity against B6D2F-1 mice bearing P388 leukemia measured by the Average survival time(day+/-SD) at an intravenous dose of 4(mg/kg).; type: functional
How it was run: (§1)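 Male B6D2F1 mice, 8 weeks old, 20–25 g. P388/0 ascites cells (0.2 mL, ascites:saline 1.10) were implanted iv on day 0, and the tumor grew in the liver. Drug was given iv by tail vein on days 1, 3, 5, 7 and 9 (Q2Dx5), with 4–5 mice per group. Survival time was scored as 8 a.m. (0.0), 1 p.m. (0.25) or 5 p.m. (0.5) deaths. %ILS was averaged against untreated controls, and toxic deaths were counted.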

[3] = system: Mus musculus; assay: […] anticancer activity against B6D2F-1 mice bearing P388 leukemia measured by the average survival time(day+/-SD) at an intravenous dose of 3(mg/kg)..; type: functional; how it was run: as §1
[4] = system: Mus musculus; assay: […] anticancer activity against B6D2F-1 mice bearing P388 leukemia measured by the average weight change(g) after day 7 at an intravenous dose of 3(mg/kg).; type: functional
How it was run: (§2)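 Male B6D2F1 mice (8 weeks old, 20–25 g) were implanted iv on day 0 with P388/0 ascites cells (0.2 mL; ascites:saline = 1.10). Tumor grew in the liver. Drug was given iv via the tail vein, Q2Dx5, on days 1, 3, 5, 7 and 9. Body weight was recorded on days 1, 7, 9 and 11 and reported as the average change (g).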

[5] = system: Mus musculus; assay: […] anticancer activity against B6D2F-1 mice bearing P388 leukemia measured by the average weight change(g) after day 7 at an intravenous dose of 4(mg/kg).; type: functional; how it was run: as §2
[6] = system: Mus musculus; assay: […] anticancer activity against B6D2F-1 mice bearing P388 leukemia measured by the average weight change(g) after day 9 at an intravenous dose of 4(mg/kg).; type: functional; how it was run: as §2
[7] = system: Mus musculus; assay: […] anticancer activity against B6D2F-1 mice bearing P388 leukemia measured by the average weight change(g) after day 11 at an intravenous dose of 4(mg/kg).; type: functional
How it was run: (§3)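 Male B6D2F1 mice (8 weeks old, 20–25 g) were implanted iv on day 0 with P388/0 ascites cells (0.2 mL; ascites:saline 1.10), which grew in the liver. Drug was given iv via the tail vein, Q2Dx5, on days 1, 3, 5, 7 and 9. Groups had 4–5 mice. Day 1 value is mean body weight; later days are weight change.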

[8] = system: Mus musculus; assay: […] anticancer activity against B6D2F-1 mice bearing P388 leukemia measured by the average weight change(g) after day 11 at an intravenous dose of 3(mg/kg).; type: functional; how it was run: as §3
[9] = system: Mus musculus; assay: […] anticancer activity against B6D2F-1 mice bearing P388 leukemia measured by the increase in lifespan(%) at an intravenous dose of 3(mg/kg)..; type: functional; how it was run: as §1
[10] = system: Mus musculus; assay: […] anticancer activity against B6D2F-1 mice bearing P388 leukemia measured by the increase in lifespan(%) at an intravenous dose of 4(mg/kg).; type: functional; how it was run: as §1
[11] = system: Mus musculus; assay: […] anticancer activity against 5 B6D2F-1 mice bearing P388 leukemia measured by the toxicity death at an intravenous dose of 3(mg/kg)..; type: organism-based; details: in vivo; how it was run: as §1
[12] = system: Mus musculus; assay: […] anticancer activity against 5 B6D2F-1 mice bearing P388 leukemia measured by the toxicity death at an intravenous dose of 4(mg/kg).; type: organism-based; details: in vivo; how it was run: as §1
[13] = system: Mus musculus; assay: […] anticancer activity against B6D2F-1 mice bearing P388 leukemia measured by the average body weight(g) after day 1 at an intravenous dose of 3(mg/kg).
[14] = system: Mus musculus; assay: […] anticancer activity against B6D2F-1 mice bearing P388 leukemia measured by the average body weight(g) after day 1 at an intravenous dose of 4(mg/kg).
[15] = system: Mus musculus; assay: […] anticancer activity against B6D2F-1 mice bearing P388 leukemia measured by the Average survival time(day+/-SD) at an intravenous dose of 18(mg/kg).; type: functional; how it was run: as §1
[16] = system: Mus musculus; assay: […] anticancer activity against B6D2F-1 mice bearing P388 leukemia measured by the Average survival time(day+/-SD) at an intravenous dose of 24(mg/kg).; type: functional; how it was run: as §1
[17] = system: Mus musculus; assay: […] anticancer activity against B6D2F-1 mice bearing P388 leukemia measured by the average survival time(day+/-SD) at an intravenous dose of 12(mg/kg)..; type: functional; how it was run: as §1
[18] = system: Mus musculus; assay: […] anticancer activity against B6D2F-1 mice bearing P388 leukemia measured by the average weight change(g) after day 7 at an intravenous dose of 18(mg/kg).; type: functional; how it was run: as §3
[19] = system: Mus musculus; assay: […] anticancer activity against B6D2F-1 mice bearing P388 leukemia measured by the average weight change(g) after day 7 at an intravenous dose of 24(mg/kg).; type: functional; how it was run: as §3
[20] = system: Mus musculus; assay: […] anticancer activity against B6D2F-1 mice bearing P388 leukemia measured by the average weight change(g) after day 11 at an intravenous dose of 18(mg/kg).; type: functional; how it was run: as §3
[21] = system: Mus musculus; assay: […] anticancer activity against B6D2F-1 mice bearing P388 leukemia measured by the average weight change(g) after day 7 at an intravenous dose of 12(mg/kg).; type: functional; how it was run: as §3
[22] = system: Mus musculus; assay: […] anticancer activity against B6D2F-1 mice bearing P388 leukemia measured by the increase in lifespan(%) at an intravenous dose of 12(mg/kg)..; type: functional; how it was run: as §1
[23] = system: Mus musculus; assay: […] anticancer activity against B6D2F-1 mice bearing P388 leukemia measured by the increase in lifespan(%) at an intravenous dose of 18(mg/kg).; type: functional; how it was run: as §1
[24] = system: Mus musculus; assay: […] anticancer activity against B6D2F-1 mice bearing P388 leukemia measured by the average weight change(g) after day 11 at an intravenous dose of 24(mg/kg).; type: functional; how it was run: as §3
[25] = system: Mus musculus; assay: […] anticancer activity against B6D2F-1 mice bearing P388 leukemia measured by the average weight change(g) after day 11 at an intravenous dose of 12(mg/kg).; type: functional; how it was run: as §3
[26] = system: Mus musculus; assay: […] anticancer activity against B6D2F-1 mice bearing P388 leukemia measured by the average weight change(g) after day 9 at an intravenous dose of 12(mg/kg).; type: functional; how it was run: as §2
[27] = system: Mus musculus; assay: […] anticancer activity against B6D2F-1 mice bearing P388 leukemia measured by the average weight change(g) after day 9 at an intravenous dose of 18(mg/kg).; type: functional; how it was run: as §2
[28] = system: Mus musculus; assay: […] anticancer activity against B6D2F-1 mice bearing P388 leukemia measured by the average weight change(g) after day 9 at an intravenous dose of 24(mg/kg).; type: functional; how it was run: as §2
[29] = system: Mus musculus; assay: […] anticancer activity against B6D2F-1 mice bearing P388 leukemia measured by the increase in lifespan(%) at an intravenous dose of 24(mg/kg).; type: functional; how it was run: as §1
[30] = system: Mus musculus; assay: […] anticancer activity against 5 B6D2F-1 mice bearing P388 leukemia measured by the toxicity death at an intravenous dose of 12(mg/kg)..; type: organism-based; details: in vivo; how it was run: as §1
[31] = system: Mus musculus; assay: […] anticancer activity against 5 B6D2F-1 mice bearing P388 leukemia measured by the toxicity death at an intravenous dose of 18(mg/kg).; type: organism-based; details: in vivo; how it was run: as §1
[32] = system: Mus musculus; assay: […] anticancer activity against 5 4 B6D2F-1 mice bearing P388 leukemia measured by the toxicity death at an intravenous dose of 24(mg/kg).; type: organism-based; details: in vivo; how it was run: as §1
[33] = system: Mus musculus; assay: […] anticancer activity against B6D2F-1 mice bearing P388 leukemia measured by the average body weight(g) after day 1 at an intravenous dose of 18(mg/kg).
[34] = system: Mus musculus; assay: […] anticancer activity against B6D2F-1 mice bearing P388 leukemia measured by the average body weight(g) after day 1 at an intravenous dose of 24(mg/kg).
[35] = system: Mus musculus; assay: […] anticancer activity against B6D2F-1 mice bearing P388 leukemia measured by the average body weight(g) after day 1 at an intravenous dose of 12(mg/kg).

CNC(=O)c1cccc2c(Nc3cc(N)cc(CO)c3)c3ccccc3nc12
IC50 [1]: 290 nM

Nc1cc(CO)cc(Nc2c3ccccc3nc3c(Br)cccc23)c1
IC50 [1]: 1500 nM

CCOC(=O)Nc1cc(CO)cc(Nc2c3ccccc3nc3c(C(=O)NCCN(C)C)cccc23)c1
IC50 [1]: 5.7 nM

COc1cccc2c1C(=O)c1c(O)c3c(c(O)c1C2=O)C[C@@](O)(C(=O)CO)C[C@@H]3O[C@H]1C[C@H](N)[C@H](O)[C@H](C)O1 [DOXORUBICIN]
Average survival [2]: 27.4 days | Average survival [3]: 14.2 days | Average weight change [4]: -0.4 g | Average weight change [5]: -1.4 g | Average weight change [6]: -1.6 g | Average weight change [7]: -3.2 g | Average weight change [8]: -3.6 g | Increase in life-span [9]: 122% | Increase in life-span [10]: 328% | Toxicity related death [11]: 0 | Toxicity related death [12]: 0 | Body weight [13]: 23 g | Body weight [14]: 23.6 g

Cc1cccc2c(Nc3cc(N)cc(CO)c3)c3ccccc3nc12
IC50 [1]: 7.6 nM

CCCOC(=O)Nc1cc(CO)cc(Nc2c3ccccc3nc3ccccc23)c1
IC50 [1]: 8 nM

CNC(=O)c1cccc2c(Nc3cc(N)cc(CO)c3)c3cccc(C)c3nc12
IC50 [1]: 93 nM

Cc1cccc2c(Nc3cc(N)cc(CO)c3)c3cccc(C(=O)NCCN(C)C)c3nc12
IC50 [1]: 7.4 nM

Nc1cc(CO)cc(Nc2c3ccccc3nc3c(F)cccc23)c1
IC50 [1]: 150 nM

Nc1cc(CO)cc(Nc2c3ccccc3nc3c(Cl)cccc23)c1
IC50 [1]: 370 nM

CCOC(=O)Nc1cc(CO)cc(Nc2c3ccccc3nc3c(OC)cccc23)c1
IC50 [1]: 10 nM

COC(=O)Nc1cc(CO)cc(Nc2c3ccccc3nc3ccccc23)c1
IC50 [1]: 8.5 nM

O=C(Nc1cc(CO)cc(Nc2c3ccccc3nc3ccccc23)c1)OCc1ccccc1
IC50 [1]: 29 nM

CC(C)(C)OC(=O)Nc1cc(CO)cc(Nc2c3ccccc3nc3ccccc23)c1
IC50 [1]: 24 nM | Average survival [15]: 22.1 days | Average survival [16]: 21 days | Average survival [17]: 18 days | Average weight change [18]: -1.3 g | Average weight change [19]: -1.4 g | Average weight change [20]: -1.6 g | Average weight change [21]: -0.1 g | Increase in life-span [22]: 181% | Increase in life-span [23]: 245% | Average weight change [24]: -1.8 g | Average weight change [25]: 0.3 g | Average weight change [26]: -0.7 g | Average weight change [27]: -1.2 g | Average weight change [28]: -1.4 g | Increase in life-span [29]: 228% | Toxicity related death [30]: 0 | Toxicity related death [31]: 0 | Toxicity related death [32]: 2 | Body weight [33]: 23.9 g | Body weight [34]: 22.3 g | Body weight [35]: 23.1 g

COc1cccc2c(Nc3cc(N)cc(CO)c3)c3cccc(C(=O)NCCN(C)C)c3nc12
IC50 [1]: 38 nM
